The structures appear in SMILES notation. The source made the active and inactive calls. The rule behind the calls is not given here.

The test system of assay [1] is MCF7. Briefly: Cell cycle arrest in human MCF7 cells assessed as accumulation at sub-G1 phase after 24 hrs by flow cytometry relative to control. Type of assay: functional. The method in brief: (§1)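 Cells treated at 50 nM or 500 nM for 24 h, collected and fixed overnight in 70% ethanol at −20 °C. After two PBS washes, RNase A (0.5 mg/mL) and propidium iodide (2.5 µg/mL) were added for 30 min. DNA content was measured by flow cytometry and the percentage of cells in each cycle phase was determined.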
(In general: Flow cytometry measures light scatter and fluorescence of single cells or particles in a stream.)

Assay [2] relates to MCF7. Briefly: Cell cycle arrest in human MCF7 cells assessed as accumulation at G1 phase after 24 hrs by flow cytometry relative to control. Type of assay: functional. The method in brief: as §1
For assay [3], the system named is MCF7. Briefly: Cell cycle arrest in human MCF7 cells assessed as accumulation at S phase after 24 hrs by flow cytometry relative to control. Type of assay: functional. In a few lines:
as §1

The subject of assay [4] is MCF7. Briefly: Cell cycle arrest in human MCF7 cells assessed as accumulation at G2/M phase after 24 hrs by flow cytometry relative to control. Type of assay: functional. The method in brief: as §1
Assay [5] concerns MCF7. Briefly: Antiproliferative activity against human MCF7 cells after 48 hrs by MTT assay. Type of assay: functional, cell-based. The settings on record: MCF7, 48 h. The method in brief:
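After 24 h at 37 °C, 5% CO₂, compounds were added at preset concentrations for 48 h. MTT (2.5 mg/mL in PBS) was then added for 4 h, followed by 10% SDS–5% isobutyl alcohol–0.01 M HCl overnight at 37 °C. OD read at 570 nm. Triplicate wells per concentration; each assay run at least three times.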
For orientation: Tetrazolium assays rely on reduction of a dye to a coloured formazan, in cell work by metabolically active cells.

Assay [6] can be described thus: Inhibition of bovine brain tubulin polymerization by turbidimetric analysis. Details: species or system Bos taurus. The method in brief:
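Purified bovine brain tubulin (10 µM) preincubated with varying compound concentrations in glutamate buffer at 30 °C, then cooled to 0 °C. GTP added, mixtures warmed to 30 °C in cuvettes, and assembly followed by turbidity.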

In assay [7] the test system is MCF7. Briefly: Induction of apoptosis in human MCF7 cells assessed as morphological changes at 1 uM after 24 hrs using DAPI staining by fluorescence microscopic analysis. Type of assay: functional, cell-based. In a few lines: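 Cells cultured on 6-well plates and treated at 0 or 1.0 µM for 24 h. Fixed in ice-cold 4% paraformaldehyde for 20 min, then permeabilized in 0.1% sodium citrate/0.1% Triton X-100 for 2 min at 4 °C. Stained with DAPI (300 nM) and examined by fluorescence microscopy for nuclear morphology.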

The test system of assay [8] is MCF7. Briefly: Cell cycle arrest in human MCF7 cells assessed as accumulation at G2/M phase after 24 hrs by flow cytometry. The assay is classed as functional, cell-based. The method in brief:
as §1

The subject of assay [9] is MCF7. Briefly: Cell cycle arrest in human MCF7 cells assessed as accumulation at sub-G1 phase at 50 nM after 24 hrs by flow cytometry relative to control. The assay is classed as functional. In a few lines:
as §1

In assay [10] the test system is MCF7. Briefly: Cell cycle arrest in human MCF7 cells assessed as accumulation at G1 phase at 50 nM after 24 hrs by flow cytometry relative to control. The assay is classed as functional. In a few lines: as §1
Assay [11] deals with MCF7. Briefly: Cell cycle arrest in human MCF7 cells assessed as accumulation at S phase at 50 nM after 24 hrs by flow cytometry relative to control. The assay is classed as functional. In a few lines:
as §1

Assay [12] deals with MCF7. The assay can be described thus: Cell cycle arrest in human MCF7 cells assessed as accumulation at G2/M phase at 50 nM after 24 hrs by flow cytometry relative to control. Type of assay: functional. In a few lines:
as §1

Assay [13] relates to MCF7. The assay can be described thus: Cell cycle arrest in human MCF7 cells assessed as accumulation at sub-G1 phase at 500 nM after 24 hrs by flow cytometry relative to control. Type of assay: functional. In a few lines:
as §1

In assay [14] the test system is MCF7. The assay can be described thus: Cell cycle arrest in human MCF7 cells assessed as accumulation at G1 phase at 500 nM after 24 hrs by flow cytometry relative to control. Type of assay: functional. In a few lines:
as §1

The subject of assay [15] is MCF7. The assay can be described thus: Cell cycle arrest in human MCF7 cells assessed as accumulation at S phase at 500 nM after 24 hrs by flow cytometry relative to control. The assay is classed as functional. The method in brief:
as §1

In assay [16] the test system is MCF7. The assay can be described thus: Cell cycle arrest in human MCF7 cells assessed as accumulation at G2/M phase at 500 nM after 24 hrs by flow cytometry relative to control. The assay is classed as functional. The method in brief: as §1

As for `COc1cc2c(c(OC)c1OC)-c1ccc(OC)c(=O)cc1[C@@H](NC(C)=O)CC2` [COLCHICINE], the Activity in [1] came to 14.58%; in assay [2], 8.58%; in assay [3], 8.16%; in assay [4], 43.11%.

A word on the IC50: it is the point on the concentration scale where inhibition reaches its midpoint. Read a low IC50 as inhibition by little substance. Consider `N=C(N)N/N=C(/C=C/c1cccc(F)c1)c1ccccc1`, for which the IC50 came to 16 µM in assay [5] and 150 µM in assay [6].

For `N=C(N)N/N=C(/C=C/c1ccc(-c2ccccc2)cc1)c1ccccc1`, the IC50 in [5] amounted to 0.8 µM; in [6] it was 12 µM.

As to `N=C(N)N/N=C(/C=C/c1cccc2ccccc12)c1ccccc1`, the half-maximal inhibitory concentration (IC50) in assay [5] is 1.6 µM; in assay [6], 18 µM.

Consider `N=C(N)N/N=C(/C=C/c1ccccc1)c1ccc(Cl)c(Cl)c1`, for which the IC50 in assay [5] worked out at 1.9 µM; in [6] it was 24 µM.

In the case of `COc1ccccc1/C=C/C(=N/NC(=N)N)c1ccccc1`, the half-maximal inhibitory concentration (IC50) in [5] is 7.2 µM; in assay [6], 84 µM.

With `N=C(N)N/N=C(/C=C/c1ccc(OCc2ccccc2)cc1)c1ccccc1`, the results for the IC50 in assay [5] and in assay [6] were 1.2 µM and 16 µM, respectively.

For `N=C(N)N/N=C(/C=C/c1ccccc1)c1ccccc1`, the figures for the IC50 in [5] and in assay [6] were 17 µM and 140 µM, respectively.

`COc1ccc(C(/C=C/c2ccccc2)=N\NC(=N)N)cc1`: the values for the IC50 in assay [5] and in [6] were 13 µM and 130 µM, respectively.

`Cc1ccc(/C=C/C(=N/NC(=N)N)c2ccccc2)cc1`: the 50% inhibitory concentration (IC50) in assay [5] amounted to 16 µM; in assay [6] it was 170 µM.

For the compound `N=C(N)N/N=C(/C=C/c1ccccc1F)c1ccccc1`, the half-inhibitory concentration (IC50) is 3.9 µM in assay [5] and 42 µM in assay [6].

For the compound `COc1ccc(/C=C/C(=N/NC(=N)N)c2ccccc2)cc1`, the 50% inhibitory concentration (IC50) in assay [5] came to 14 µM; in assay [6], 140 µM.

Take `N=C(N)N/N=C(/C=C/c1ccc(Br)cc1)c1ccccc1`: the IC50 in [5] is 0.25 µM; in assay [6] it was 10 µM.

Turning to `N=C(N)N/N=C(/C=C/c1ccc(Cl)cc1)c1ccccc1`, the IC50 was 0.7 µM in assay [5] and 14 µM in assay [6].

For `N=C(N)N/N=C(/C=C/c1ccccc1)c1ccc(Cl)cc1`, the half-inhibitory concentration (IC50) came to 0.35 µM in [5] and 15 µM in [6].

Consider `N=C(N)N/N=C(/C=C/c1ccc(F)cc1)c1ccccc1`, for which the figures for the concentration for half-maximal inhibition (IC50) in assay [5] and in assay [6] were 2.5 µM and 28 µM, respectively.

On to `Cc1ccc(C(/C=C/c2ccccc2)=N\NC(=N)N)cc1`, for which the half-inhibitory concentration (IC50) in assay [5] came out at 14 µM; in assay [6], 150 µM.

Regarding `N=C(N)N/N=C(/C=C/c1ccccc1Cl)c1ccccc1`, the values for the IC50 in [5] and in assay [6] were 4.2 µM and 55 µM, respectively.

Consider `COc1ccc(/C=C\c2cc(OC)c(OC)c(OC)c2)cc1O` [COMBRETASTATIN A4], for which inhibition in assay [6] was half-maximal at 2.2 µM (IC50).

As for `N=C(N)N/N=C(/C=C/c1ccccc1)c1ccc(Br)cc1`, the IC50 came out at 0.09 µM in assay [5] and 8.4 µM in [6]. Moreover, in assay [7], the outcome was Active. The Activity entry was “Dose-dependent effect” in assay [8]; 2.63% in assay [9]; 48.76% in assay [10]; 14.54% in assay [11]; 23.38% in assay [12]; 4.52% in [13]. For the same compound, the results for the Activity in assay [14], in assay [15] and in assay [16] were 1.5%, 3.14% and 54.12%, respectively.

With `N=C(N)N/N=C(/C=C/c1ccccc1Br)c1ccccc1`, the values for the half-maximal inhibitory concentration (IC50) in assay [5] and in assay [6] were 4.2 µM and 52 µM, respectively.

Consider `N=C(N)N/N=C(/C=C/c1cccc([N+](=O)[O-])c1)c1ccccc1`, for which the IC50 in assay [5] turned out to be 6.5 µM; in assay [6], 85 µM.

For the compound `COc1cccc(/C=C/C(=N/NC(=N)N)c2ccccc2)c1`, the half-inhibitory concentration (IC50) in assay [5] was 13 µM; in assay [6], 130 µM.

Source of the values: ChEMBL document CHEMBL1287734, “Synthesis, molecular modeling and biological evaluation of guanidine derivatives as novel antitubulin agents” (Bioorg Med Chem, 2010).
